What was measured:
Mus musculus [1] = test: In vivo inhibition of STS in ovariectomized Balb/c mouse assessed as reduction in E1S-stimulated uterus weight at 30 mg/kg, sc administered twice daily starting from day 2 to day 10 using MC/EtOH formulation and E1S addition on day 5 to 10 measured on day 11 relative to control; type: functional
Outline: (§1)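 Female Balb/c mice (15–20 g) ovariectomized under isoflurane, 5/group. Inhibitor given SC in 0.1 mL MC:EtOH (92:8) on days 2–10. E1S (2 µg/mouse, BID) or E1 (0.06 µg/mouse, ID) given SC on days 5–10. Vehicle controls included. Uterus dissected and weighed on day 11. Means ± SEM.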

[2] = Plasma concentration in Balb/c mouse at 30 mg/kg, sc administered as single dose using MC/EtOH formulation measured after 12 hrs by LC-MS/MS analysis; type: ADME, organism-based
Outline: (§2)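 Female Balb/c mice, fasted 8 h with free water, given a single dose in 0.1 mL vehicle: EO-33 dissolved in EtOH, then aqueous 0.4% methylcellulose added to a final 8% EtOH. Sacrificed under isoflurane at 1, 3, 7, 12 and 24 h (2–3 mice/group). Cardiac blood collected into K-EDTA and plasma stored at −80 °C. LC-MS/MS on 100 µL plasma. AUC0-24h taken from the five time points.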

[3] = Plasma concentration in Balb/c mouse at 30 mg/kg, po administered via gavage as single dose using MC/EtOH formulation measured after 7 hrs by LC-MS/MS analysis; type: ADME, organism-based; outline: as §2
[4] = AUC (0 to 24 hrs) in Balb/c mouse assessed as (4-(((furan-2-ylmethyl)((5-methylthiophen-2-yl)methyl)amino)methyl)phenyl)(7-hydroxy-3,4-dihydroisoquinolin-2(1H)-yl)methanone level at 30 mg/kg, sc administered as single dose using MC/EtOH formulation by LC-MS/MS analysis; type: ADME, organism-based; design: time < 24 hr, dose 30 mg/kg, route subcutaneous; details: in vivo
Mus musculus [5] = test: In vivo inhibition of STS in ovariectomized Balb/c mouse assessed as reduction in E1S-stimulated uterus weight at 15 mg/kg, sc administered twice daily starting from day 2 to day 10 using MC/EtOH formulation and E1S addition on day 5 to 10 measured on day 11 relative to control; type: functional; outline: as §1
[6] = Plasma concentration in Balb/c mouse at 2 mg/kg, sc administered as single dose using MC/EtOH formulation measured at 1 hr by LC-MS/MS analysis; type: ADME, organism-based; outline: as §2
[7] = Plasma concentration in Balb/c mouse at 2 mg/kg, sc administered as single dose using MC/EtOH formulation measured after 7 hrs by LC-MS/MS analysis; type: ADME, organism-based; outline: as §2
[8] = Plasma concentration in Balb/c mouse at 2 mg/kg, sc administered as single dose using MC/EtOH formulation measured after 12 hrs by LC-MS/MS analysis; type: ADME, organism-based; outline: as §2
[9] = AUC (0 to 24 hrs) in Balb/c mouse at 30 mg/kg, sc administered as single dose using MC/EtOH formulation by LC-MS/MS analysis; type: ADME, organism-based; design: dose 30 mg/kg, time < 24 hr, route subcutaneous; details: in vivo; outline: as §2
[10] = Plasma concentration in Balb/c mouse at 30 mg/kg, po administered via gavage as single dose using MC/EtOH formulation measured at 1 hr by LC-MS/MS analysis; type: ADME, organism-based; outline: as §2
[11] = Toxicity in nu/nu Br athymic mouse xenografted with human […]-stimulated MCF7 cells assessed as effect on liver weight at 30 mg/kg, sc administered 6 days per week […] using MC/EtOH formulation measured 3 hrs post-last dose; type: organism-based; details: in vivo
Outline: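 MCF-7 cells (grown in DME-F12 with 5% FBS and 1 nM estradiol) inoculated SC at 4.1 x 10^6 cells in 30% Matrigel into both flanks of bilaterally ovariectomized nude mice, three days after surgery; E2S 50 µg/mouse SC three times weekly. Test agent SC 6 days/week in 0.1 mL MC:EtOH (92:8) for 28 days; vehicle-only controls. Mice weighed and killed 3 h after last dose; livers removed.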

Mus musculus [12] = test: Anti-estrogenic activity in ovariectomized Balb/c mouse assessed as reversal of E1-induced estrogenic effect at 30 mg/kg, sc administered once daily starting from day 2 to day 10 using MC/EtOH formulation and E1 addition on day 5 to 10 measured on day 11; type: organism-based; details: in vivo; outline: as §1
[13] = Hepatotoxicity in ovariectomized-induced C57BL/6 mouse model of osteoporosis assessed as effect on liver weight at 30 mg/kg, sc administered 6 days per week for 70 days using MC/EtOH formulation measured post last dose by necropsy analysis; type: toxicity, organism-based; details: in vivo
[14] = Plasma concentration in Balb/c mouse at 10 mg/kg, sc administered as single dose using MC/EtOH formulation measured after 3 hrs by LC-MS/MS analysis; type: ADME, organism-based; outline: as §2
Mus musculus [15] = test: In vivo inhibition of STS in ovariectomized Balb/c mouse assessed as reduction in E1S-stimulated uterus weight at 30 mg/kg, sc administered once daily starting from day 2 to day 10 using MC/EtOH formulation and E1S addition on day 5 to 10 measured on day 11 relative to control; type: functional; outline: as §1
[16] = Lipophilicity, log P of the compound; type: physicochemical; details: octanol/water
[17] = Plasma concentration in Balb/c mouse at 10 mg/kg, sc administered as single dose using MC/EtOH formulation measured after 24 hrs by LC-MS/MS analysis; type: ADME, organism-based; outline: as §2
[18] = Plasma concentration in Balb/c mouse at 30 mg/kg, po administered via gavage as single dose using MC/EtOH formulation measured after 3 hrs by LC-MS/MS analysis; type: ADME, organism-based; outline: as §2
[19] = Toxicity in nu/nu Br athymic mouse xenografted with human E2S-stimulated MCF7 cells assessed as whitish deposit at injection site at 30 mg/kg, sc administered 6 days per week for 28 days using MC/EtOH formulation by TLC analysis; details: in vivo
[20] = Plasma concentration in Balb/c mouse at 30 mg/kg, sc administered as single dose using MC/EtOH formulation measured after 3 hrs by LC-MS/MS analysis; type: ADME, organism-based; outline: as §2
[21] = Plasma concentration in Balb/c mouse at 10 mg/kg, sc administered as single dose using MC/EtOH formulation measured after 12 hrs by LC-MS/MS analysis; type: ADME, organism-based; outline: as §2
Mus musculus [22] = test: Estrogenic activity in ovariectomized Balb/c mouse assessed as stimulation of uterine weight at 30 mg/kg, sc administered once daily from day 2 to 10 using MC/EtOH formulation measured on day 11; type: organism-based; details: in vivo; outline: as §1
Mus musculus [23] = test: Estrogenic activity in ovariectomized-induced C57BL/6 mouse model of osteoporosis assessed as stimulation of uterus weight at 30 mg/kg, sc administered 6 days per week for 70 days using MC/EtOH formulation measured post last dose by necropsy analysis; type: ADME, organism-based; details: in vivo
[24] = Toxicity in ovariectomized-induced C57BL/6 mouse model of osteoporosis assessed as effect on body weight at 30 mg/kg, sc administered 6 days per week for 70 days using MC/EtOH formulation measured post last dose; type: organism-based; details: in vivo
Outline: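 Female C57BL/6 mice, 63-70 days old, ovariectomized under isoflurane (sham-operated controls), randomized by weight into groups of 8. Treated SC in 0.1 mL MC:EtOH (92:8) over 70 days; sham and OVX controls received vehicle alone. Mice weighed at the end of the protocol before necropsy.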

[25] = Plasma concentration in Balb/c mouse at 30 mg/kg, sc administered as single dose using MC/EtOH formulation measured after 7 hrs by LC-MS/MS analysis; type: ADME, organism-based; outline: as §2

## Cc1ccc(CN(Cc2ccc(C(=O)N3CCc4ccc(OS(N)(=O)=O)cc4C3)cc2)Cc2ccco2)s1
Mus musculus [1]
  inhibition in vivo at 30 mg/kg: 69%
[2]
  concentration at 12 h: 64 ng/mL
[3]
  concentration at 7 h: 75 ng/mL
[4]
  AUC: 269 ng·h/mL
Mus musculus [5]
  inhibition in vivo at 15 mg/kg: 49%
[6]
  concentration at 1 h: 681 ng/mL
[7]
  concentration at 7 h: 1 ng/mL
[8]
  concentration at 12 h: 1 ng/mL
[9]
  AUC(0-t) at 24 h: 13500 ng·h/mL
[10]
  concentration at 1 h: 308 ng/mL
[11]
  Activity: Non-Toxic
Mus musculus [12]
  Activity: Non-Toxic
[13]
  Activity: Non-Toxic
[14]
  concentration at 3 h: 398 ng/mL
Mus musculus [15]
  inhibition in vivo at 30 mg/kg: 42%
[16]
  logP: 4.02
[17]
  concentration at 24 h: 2 ng/mL
[18]
  concentration at 3 h: 19 ng/mL
[19]
  Activity: Toxic
[20]
  concentration at 3 h: 2190 ng/mL
[21]
  concentration at 12 h: 4 ng/mL
Mus musculus [22]
  Activity: Non-Toxic
Mus musculus [23]
  Activity: Non-Toxic
[24]
  Activity: Non-Toxic
[25]
  concentration at 7 h: 530 ng/mL

Reference: ChEMBL document CHEMBL4396876, “Antisulfatase, Osteogenic, and Anticancer Activities of Steroid Sulfatase Inhibitor EO-33 in Mice” (J Med Chem, 2019)
